Bioassay records deposited in PubChem BioAssay by Sanford-Burnham Center for Chemical Genomics.
Rows were chosen to be rich in hits. Some 2.3% of all compounds tested hit in one or more screens of this group.
STEP block = STEP phosphatase inhibitors, primary screen, biochemical, fluorescence intensity, uHTS; recombinant STEP, OMFP fluorogenic substrate; inhibition, % at 20 µM; AID 588621, 2011; 360,000 compounds, 0.25% hits;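 active means inhibition at 20 µM, scaled per plate between control wells, above about 37%, limit read from the data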
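System: STEP (striatal-enriched tyrosine phosphatase) enzyme, cell-free; medium: Bis-Tris pH 6.0 buffer with DTT, detergent; dosing: 20 µM, 1% DMSO; times: reaction 20 min, ambient temperature; detection: fluorescence, 480/540 nm; read-out basis: normalized % inhibition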
SUMO1-SIM PPI = modulators of SUMO1 protein-protein interactions, primary screen, biochemical, uHTS; Small ubiquitin-related modifier 1 (Homo sapiens), P63165; SUMO1 binding to a labelled peptide, TR-FRET, 1 h; inhibition, % at 20 µM; 360,000 compounds, 0.33% hits; AID 602429, 2012; in the data active means inhibition above about 37%
Scp-1 inhibitor = Scp-1 phosphatase inhibitors, primary screen, biochemical, colorimetric, uHTS | 340,000 compounds, 0.88% hits | AID 493091, 2011 | Recombinant Scp1, phosphopeptide, malachite green phosphate absorbance | inhibition, % at 20 µM;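 active means inhibition above about 50% at 20 µM, limit read from the data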
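Assay system: SCP-1 catalytic fragment, aa 76-261 | Buffer or medium: Tris acetate buffer pH 5.5 with MgCl2 and Tween-20 | Compound: One concentration, 20 µM, with 1.0% DMSO | Also added: Phospho 17-mer peptide substrate | Signal: Absorbance at 630 nm | Incubation: 45 min enzyme reaction at room temperature | Measure: % inhibition of SCP-1 phosphate liberation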
LMPTP block = LMPTP phosphatase inhibitors, primary screen, biochemical, fluorescence intensity, uHTS; 360,000 compounds, 0.22% hits; Low molecular weight phosphotyrosine protein phosphatase (Homo sapiens), P24666; recombinant LMPTP-A, OMFP fluorogenic substrate; inhibition, % at 20 µM; AID 651560, 2012;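 active means compounds that cut the enzyme signal by at least half of the control window in the single-dose screen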
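Test system – LMPTP-A enzyme · Amount – LMPTP-A at 0.625 nM final in the reaction · Buffer or medium – Bis-Tris pH 6.0, DTT, detergent · Reagent – OMFP 400 µM · Doses – single 20 µM dose · Schedule – reaction 50 min, room temperature, dark · Detection – fluorescence intensity of OMFP turnover product · Evaluation – percent inhibition versus substrate-only and uninhibited controls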
DNMT1 inh = human DNMT1 methyltransferase inhibitors, primary screen, biochemical, molecular beacon, fluorescence, HinP1I cleavage, uHTS. DNA (cytosine-5)-methyltransferase 1 (Homo sapiens), P26358. inhibition (reported as % activation of signal), % at 10 µM. 360,000 compounds, 0.83% hits; in the data active means inhibition above about 50%
Target sequence (P26358 504-1616 limits assumed): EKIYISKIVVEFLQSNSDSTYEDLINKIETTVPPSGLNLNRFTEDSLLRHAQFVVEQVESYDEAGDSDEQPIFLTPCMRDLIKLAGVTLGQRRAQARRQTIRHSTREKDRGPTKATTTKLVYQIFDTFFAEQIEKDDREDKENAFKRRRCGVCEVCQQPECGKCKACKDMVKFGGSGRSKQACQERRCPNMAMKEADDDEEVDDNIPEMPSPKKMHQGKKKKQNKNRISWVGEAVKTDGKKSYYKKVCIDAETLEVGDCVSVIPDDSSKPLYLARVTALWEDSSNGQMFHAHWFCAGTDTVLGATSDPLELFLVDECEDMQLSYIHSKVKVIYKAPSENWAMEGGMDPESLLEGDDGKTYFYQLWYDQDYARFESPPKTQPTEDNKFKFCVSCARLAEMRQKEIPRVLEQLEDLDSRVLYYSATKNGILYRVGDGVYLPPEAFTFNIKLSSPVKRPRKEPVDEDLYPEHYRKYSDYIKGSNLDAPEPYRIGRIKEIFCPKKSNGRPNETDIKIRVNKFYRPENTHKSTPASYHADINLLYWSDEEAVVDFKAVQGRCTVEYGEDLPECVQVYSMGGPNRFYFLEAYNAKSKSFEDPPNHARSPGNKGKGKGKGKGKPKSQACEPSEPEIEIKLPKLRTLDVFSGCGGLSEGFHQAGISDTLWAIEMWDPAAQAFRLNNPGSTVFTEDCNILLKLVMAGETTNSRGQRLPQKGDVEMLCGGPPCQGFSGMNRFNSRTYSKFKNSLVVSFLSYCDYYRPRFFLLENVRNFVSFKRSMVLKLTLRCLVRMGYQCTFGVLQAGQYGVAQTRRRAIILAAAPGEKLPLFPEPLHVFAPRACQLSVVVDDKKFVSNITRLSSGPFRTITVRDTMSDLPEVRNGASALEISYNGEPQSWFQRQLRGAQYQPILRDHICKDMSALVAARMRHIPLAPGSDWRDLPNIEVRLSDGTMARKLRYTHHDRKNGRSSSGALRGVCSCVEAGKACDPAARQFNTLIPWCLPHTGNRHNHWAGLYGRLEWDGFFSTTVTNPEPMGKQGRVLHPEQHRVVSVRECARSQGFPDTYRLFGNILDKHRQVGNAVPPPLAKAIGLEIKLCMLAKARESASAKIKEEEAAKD
NadD block = inhibitors of S. aureus NadD, primary screen, biochemical, colorimetric, uHTS. Nicotinate-nucleotide adenylyltransferase NadD (Staphylococcus aureus N315). purified NadD enzyme, colorimetric absorbance read-out. inhibition, % at 20 µM. 360,000 compounds, 0.78% hits; in the data active means inhibition above about 26%
NadD conf = inhibitors of S. aureus NadD, confirmation, biochemical, colorimetric, single concentration. shares compounds with NadD block. purified S. aureus NadD, colorimetric enzyme assay. inhibition, % at 20 µM. 2,000 compounds, 13% hits. AID 624309, 2012; in the data active means inhibition mostly above about 42%, no sharp cut-off; inactive means mostly below about 42%
Of the large screens only hits and unclear results are named; the others gave an inactive call (follow-up assays come after a bar, where shown).

COc1cc(C2C=C(C34CC5CC(CC(C5)C3)C4)NC(=S)N2)cc(OC)c1OC (configuration not stated)	none
Cc1ccc(Cn2c(C3CCCN3c3nc(-c4cc(Cl)c(N)c(Cl)c4)cs3)nc3cc(Cl)c(Cl)cc32)cc1 (configuration not stated)	NadD block 51 | NadD conf 43
COc1ccc(NS(=O)(=O)c2ccc3nc(COc4cccc5ccccc45)[nH]c3c2)cc1	NadD block 38 | NadD conf inactive
NC(=O)[C@H]1CC2(CC(c3cccc(NC(=O)COc4ccc(Cl)cc4)c3)=NO2)CN1C(=O)Cc1ccc([N+](=O)[O-])cc1 (some centres not stated)	NadD block 33 | NadD conf inactive
CC1=CC(=O)N(c2cccc3c(N4C(=O)C=C(C)C4=O)cccc23)C1=O	NadD block 58 | NadD conf inactive
O=C1NC(=O)/C(=C/c2ccc(-c3cccc([N+](=O)[O-])c3)o2)S1	SUMO1-SIM PPI 55, NadD block 45 | NadD conf inactive
COCCNS(=O)(=O)c1cc(-c2nn(C)c(=O)c3ccccc23)ccc1C	none
CCOC(=O)C(Cc1ccnc2ccccc12)=NO	none
COc1cc(OC)cc(C(=O)N/N=C/c2ccc(OC)c(COc3ccc4ccccc4c3)c2)c1	NadD block 40 | NadD conf inactive
Cc1cc(C)nc(NS(=O)(=O)c2ccc(N=Cc3c(C)[nH]n(-c4ccccc4)c3=O)cc2)n1	none
COc1ccc(C(=O)[C@H]2[C@H]3C(=O)N(c4ccc(OC(C)=O)cc4)C(=O)[C@H]3C3C=CC=NN32)cc1 (some centres not stated)	none
Cc1cc(C)c(NC(=O)COC(=O)c2ccc([N+](=O)[O-])s2)c(C)c1	none
O=c1c2ccccc2nc(/C=C/c2c[nH]c3ccccc23)n1-c1ccc([N+](=O)[O-])cc1	NadD block 40 | NadD conf inactive
N#CCC(=O)N/N=C/c1cc(Br)ccc1OCc1cccc2ccccc12	NadD block 26 | NadD conf inactive
COc1cccc(C(=O)C2CCCN(C(=O)c3cccc(C#CC(C)(C)O)c3)C2)c1 (configuration not stated)	none
CN(C)c1ccc(-c2cccc(C3CC=CC4C3C(=O)N(Cc3ccccc3)C4c3ccc4ccccc4c3)c2)cc1 (configuration not stated)	NadD block 31.5 | NadD conf inactive
COc1ccc(Cl)cc1N(CC(=O)N/N=C/c1ccc(OC(C)C)cc1)S(=O)(=O)c1ccc(C)c([N+](=O)[O-])c1	NadD block 31 | NadD conf inactive
COc1cccc(NC(=O)CSC2=NN3CCCC(=O)N=C3S2)c1	none
COc1ccc(C2=NN(C(=O)CSc3nc(=O)n4cccc(C)c4n3)C(c3ccc(C)cc3)C2)cc1 (configuration not stated)	NadD block 36 | NadD conf inactive
COc1ccc(NC2SC(=O)N(C)C2=O)cc1 (configuration not stated)	none
CC1CCCN(C(=S)SCC(=O)c2cc(Br)cc(Br)c2O)C1 (configuration not stated)	NadD block 64 | NadD conf inactive
CCOC(=O)C1=C(c2ccccc2)N=c2s/c(=C\c3cccc(O)c3)c(=O)n2C1c1cccs1 (configuration not stated)	none
CC(=O)NCCNc1nc(NCc2ccccc2)nc2ccsc12	none (no result: Scp-1 inhibitor)
COc1cccc(-c2cc(=O)c3cc(NC(=O)c4ccccc4)ccc3[nH]2)c1	none
COc1cccc(C2NC(=S)NC3=C2CCc2ccccc23)c1 (configuration not stated)	none
Cc1ccc(S(=O)(=O)N2CCN(C(=O)C3CCN(C(=O)c4ccccc4C)CC3)CC2)cc1C	none
O=C(CCc1nc(-c2ccccc2F)no1)Nc1cccnc1	NadD block 66 | NadD conf inactive
Nc1c(C(=O)Nc2ccc(S(=O)(=O)N3CCCC3)cc2)sc2nc3cc4c(cc3cc12)CCC4	NadD block 32 | NadD conf inactive
O=C(O)CN1C(=O)/C(=C\c2ccccc2OCc2ccc(Cl)cc2Cl)SC1=S	none
CC(C)Cn1c(-c2csc3ccccc23)n[nH]c1=S	NadD block 34 | NadD conf inactive
O=C(COC(=O)c1cc(=O)c2ccccc2o1)NCc1ccccc1	none
COc1ccc(/C=N/NC(=O)c2nn(-c3ccc(Cl)cc3)c(=O)c3c(N)scc23)cc1	NadD block 55 | NadD conf inactive
O=C(NC(=S)Nc1ccccc1N1CCCC1)c1ccc(-c2cccc([N+](=O)[O-])c2)o1	NadD block 32 | NadD conf inactive
COc1cccc(C(=O)N/N=C(\C)c2ccc(NC(=O)Cc3ccccc3)cc2)c1OC	none
N#Cc1ccc(NC(=O)Cn2cnc([N+](=O)[O-])c2)cc1	none
CCOc1ccccc1/C=N/NC(=O)Cc1csc(Nc2cccc(C(F)(F)F)c2)n1	NadD block 38 | NadD conf inactive
Cc1cc(C)cc(NC(=O)c2ccc(NC(=O)c3ccco3)cc2)c1	none
Cc1ccc(Sc2cc(C(=O)NCCN(C)C)c3ccccc3n2)cc1	none
NC(=O)c1cc(NC(=O)CCCc2nc3ccccc3s2)cc(C(N)=O)c1	none
COC(=O)c1ccc(NC(=O)COc2ccc(C3C(C#N)=C(N)Oc4c3ccc3ccccc43)cc2OC)cc1 (configuration not stated)	NadD block 51 | NadD conf inactive
COc1ccc(NC(=S)N(CCN2CCOCC2)C2CCN(C(C)=O)CC2)cc1Cl	none
Cc1nn(-c2ccc([N+](=O)[O-])cc2)c2c1C(c1cccc(Br)c1)N1C(=N2)C(=O)Nc2ccccc21 (configuration not stated)	NadD block 31 | NadD conf inactive
Cc1ccc(CNC(=O)Cc2ccc(-n3cccc3)cc2)cc1	none
NC(N)=NS(=O)(=O)c1ccc(NC(=S)NC(=O)c2sc3ccccc3c2Cl)cc1	NadD block 43 | NadD conf inactive
CCCCc1ccc(-c2csc(/C(C#N)=C\c3ccc(C)o3)n2)cc1	none
NC(=O)c1ccccc1NC(=O)/C=C/c1ccc(Cl)cc1	none
N#Cc1c(NC2CCCCC2)nc(-c2ccco2)c2c1CCCC2	NadD block 38 | NadD conf inactive
